# Reference: article PMC8671219 (Arthritis & Rheumatology (Hoboken, N.j.), 2021)
# Read-outs that look alike come from different tables or passages of the source.
# Experiments:
# [1] = system: R848 induced TNF in human whole blood; assay: Human whole blood cytokine release assay; type: cell-based
# Procedure, shortened: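 Heparin-anticoagulated whole blood (human, mouse or rat), or PBMC derived from it, was incubated with test compound and then exposed to TLR ligand. Cytokines were measured by Meso Scale Discovery immunoassay. EC50 and Hill slope were fitted from concentration–response data, and free-drug potency was derived using measured protein binding values.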
# [2] = system: nuclear localization of IRF-5 in PBMCs; assay: Monocyte IRF5 nuclear localization assay; type: cell-based, human; settings: 100 nM, 2 hours
# Procedure, shortened: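 Healthy-volunteer PBMCs were incubated with 100 nM test compound or none, then stimulated with R848 or SLE patient sera for 2 hours at 37°C. IRF-5 nuclear translocation was quantified by Amnis imaging cytometry.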
# [3] = system: human macrophages stimulated with ACPA immune complexes; assay: Macrophage ACPA-IC induced TNFα assay; type: cell-based; settings: 100 nM inhibitor, 11 donors, mean ± SEM
# Procedure, shortened: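 Human macrophages from 11 donors were preincubated with 100 nM inhibitor and then stimulated with anti-citrullinated protein antibody immune complexes. TNF in supernatants was measured by immunoassay and expressed as % of DMSO-only treatment (mean ± SEM), compared by paired t-test.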
# [4] = system: human RA fibroblast-like synoviocytes; assay: Human RA-FLS assay; type: cell-based; settings: 100 nM
# Procedure, shortened: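 Human RA fibroblast-like synoviocytes were incubated with 100 nM test compound or vehicle before adding 0.1 ng/ml IL-1β. IL-6, IL-8 and MMP-1 in supernatants were measured by Meso Scale Discovery assay and expressed as percent of vehicle control, separately per donor.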
# [5] = system: human primary cell cocultures (4H, LPS, SAg, BT, MyoF, /Mphg); assay: BioMAP Diversity Plus Panel; type: cell-based; settings: multicellular human primary cell systems
# Procedure, shortened: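 An external provider ran BioMAP Diversity Plus profiling with each compound at the noted concentrations, scoring multiple end points per system. The systems were venular endothelial cells (4H), PBMC plus endothelial cells with LPS, PBMC plus endothelial cells with superantigen, B cells plus PBMC (BT), lung fibroblasts (MyoF), and macrophages plus venular endothelial cells. Etanercept and tofacitinib served as comparators.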
# [6] = system: rat collagen-induced arthritis; assay: Rat collagen-induced arthritis model of RA; type: in vivo; settings: rat CIA; PF-06650833 3 mg/kg twice daily or tofacitinib 10 mg/kg daily, oral, 7 days; vehicle 0.786 ± 0.043; mean ± SEM, n = 10
# [7] = system: human B cells primed with IFNα and stimulated with R848; assay: B cell maturation assay; type: cell-based
# Procedure, shortened: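 Human B cells were isolated from Leukopaks and preincubated with 100 nM test compound, then given IFNα plus R848. Supernatants were harvested at 24 h for IL-6 and at 72 h for IL-10. Values are % of control; n = 6 donors, compared by paired t-test.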
# [8] = system: human plasmacytoid dendritic cells; assay: Plasmacytoid DC stimulation with SLE neutrophil supernatants; type: cell-based; settings: 200 nM preincubation; 24 hours; n = 5
# Procedure, shortened: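 SLE patient neutrophils were induced to undergo NETosis with R837, and their supernatants were collected. Plasmacytoid DCs were FACS-sorted from the DC fraction of healthy-volunteer buffy coats. They were cultured in 40% neutrophil supernatant with or without 200 nM test compound for 24 hours. CD83 was measured by flow cytometry against isotype control; n = 5.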
# [9] = system: human PBMCs stimulated with SLE immune complexes; assay: SLE-IC assay; type: cell-based; settings: 100 nM, 24 hours
# Procedure, shortened: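 SLE immune complexes were made by purifying IgG from plasma of an anti-RNP/anti-dsDNA-positive SLE patient and mixing it with apoptotic cells. Human PBMCs were stimulated with these complexes with or without 100 nM test compound for 24 hours. IFNα in supernatant was measured by ELISA, and RSAD2, USP18 and GBP1 by qRT-PCR as relative quantification. n = 5 donors; analysed by 2-way ANOVA.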
# [10] = system: pristane-induced lupus in BALB/c mice; assay: Pristane in vivo model of SLE; parameters: species or system mouse
# MRL/lpr mice = assay: MRL/lpr in vivo model of SLE; parameters: species or system mouse
# [11] = system: whole blood 21-gene IFN gene signature; assay: Interferon signature modulation in Phase 1 MAD study in healthy volunteers; type: in vivo, human; settings: 300 mg modified-release qd
# Procedure, shortened: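 In a randomized, double-blind phase I multiple-ascending-dose study, healthy volunteers received modified-release test compound 300 mg once daily (n = 7) or placebo (n = 11) for 14 days. PAXgene whole blood was drawn on day 0 before the first dose and on day 14 before the last dose. RNA was sequenced, and an equally weighted 21-gene IFN signature was scored as percent change, day 14 versus day 0.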
# [12] = system: C-reactive protein (CRP) levels; settings: healthy volunteers; modified-release 300 mg daily; day 14; cited from earlier work
# [13] = system: active rheumatoid arthritis; settings: patients with active RA and inadequate response to methotrexate; cited from earlier work
compound,measurement,setting,value
"CC[C@@H]1[C@H](F)C(=O)N[C@@H]1COc1nccc2cc(C(N)=O)c(OC)cc12 [PF‐06650833, 1‐{[(2S,3S,4S)‐3‐Ethyl‐4‐fluoro‐5‐oxopyrrolidin‐2‐yl]methoxy}‐7‐methoxyisoquinoline‐6‐carboxamide]",EC50,[1]; read-out: EC50 values across the preclinical assays,2 to 10 nM
same,IC50,"[1]; read-out: IC50 total, human whole blood R848 induced TNF",8.8 nM
same,nuclear localization of IRF-5 stimulated by R848,"[2]; without compound 23.0 ± 13.0, n = 3",6.8 ± 4.4%
same,IRF-5 nuclear localization in response to SLE patient sera,"[2]; without compound 38.6 ± 18.4, n = 12",24.2 ± 13.0%
same,"ACPA IC-induced TNF release, % of that seen with DMSO treatment alone",[3],57.5 ± 17.9%
same,IL-1-induced cytokines in RA FLS,[4],did not inhibit
same,MMP induction by IL-1β in RA FLS,[4],able to block
same,cytokine and matrix metalloproteinase (MMP) release in response to all ligands profiled,[4]; RA FLS,substantially reduced
same,BioMAP phenotypic profile of inflammatory readouts,[5],greatest inhibition of inflammatory readouts in assays of innate immunity
same,paw volume on day 7,[6],0.555 ± 0.034 mL
same,activity at 0.1 µM,"[7]; 24 h, read-out: B cell IL-6 production, % of control",50 ± 16.7%
same,activity at 0.1 µM,"[7]; 72 h, read-out: B cell IL-10 production, % of control",41.3 ± 7.1%
same,pDC CD83 up-regulation induced by neutrophil DAMPs,[8],significantly inhibited
same,IFNα release from PBMCs stimulated with SLE ICs,[9]; n = 5 donors,inhibited IFNα release in all donors
same,"induction of 3 IFN-responsive genes (RSAD2, USP18, and GBP1)","[9]; SLE ICs, PBMCs",inhibited
same,anti-SSA IgG at week 20,"[10]; 200mpk in chow weeks 8-20, control 7,693 ± 1,241","2,726 ± 494 units/ml"
same,anti-RNP IgG at week 20,"[10]; 200mpk in chow weeks 8-20, control 18,127 ± 7,902","3,730 ± 2,861 units/ml"
same,mean PAS area per tuft,"[10]; kidney, week 20, pristane alone 1,252 ± 45, n = 8","1,045 ± 47 μm^2"
same,C3 and IgG deposition by immunohistochemistry,"MRL/lpr mice; 200mg/kg in chow, 12-13 weeks",significantly reduced
same,anti-SSA,"MRL/lpr mice; 200mg/kg in chow, 12-13 weeks",trends toward reductions
same,anti-dsDNA,"MRL/lpr mice; 200mg/kg in chow, 12-13 weeks",trends toward reductions
same,anti-histone IgG,"MRL/lpr mice; 200mg/kg in chow, 12-13 weeks",significantly reduced
same,glomerular nephropathy,"MRL/lpr mice; 200mg/kg in chow, 12-13 weeks",significantly reduced
same,glomerular nuclear area by image analysis,"MRL/lpr mice; 200mg/kg in chow, 12-13 weeks",significantly reduced
same,glomerular tuft area by image analysis,"MRL/lpr mice; 200mg/kg in chow, 12-13 weeks",significantly reduced
same,histologic kidney inflammation,"MRL/lpr mice; 200mg/kg in chow, 12-13 weeks",significantly reduced
same,lymphadenopathy,"MRL/lpr mice; 200mg/kg in chow, 12-13 weeks",significantly reduced
same,splenomegaly,"MRL/lpr mice; 200mg/kg in chow, 12-13 weeks",trends toward reductions
same,tubular injury,"MRL/lpr mice; 200mg/kg in chow, 12-13 weeks",trends toward reductions
same,subjects with negative change of IFN gene score between day 0 and day 14,[11],6 of 7
same,"reduction of IFN gene signature, median percent change day 14 vs day 0","[11]; 14 days, n = 7, placebo +9.1%",28.8%
same,difference in IFN gene signature change vs placebo,[11]; day 14,−37.9%
same,CRP levels,[12],statistically significant reductions
same,disease activity in phase II study,[13],significant effects on disease activity
"N#CN1CCCC(n2nc(-c3ccc(Oc4ccc(F)cc4F)cc3)c(C(N)=O)c2N)C1 (stereo not drawn) [PF‐06250112, reference compound]",all renal histologic pathology end points other than PAS area per tuft,MRL/lpr mice; 30 mg/kg PO qd,significantly reduced
same,autoantibody titers,MRL/lpr mice; 30 mg/kg PO qd,significantly reduced
"C[C@@H]1CCN(C(=O)CC#N)C[C@@H]1N(C)c1ncnc2[nH]ccc12 [tofacitinib, reference compound]",BioMAP phenotypic profile of inflammatory readouts,[5],no impact on assays of innate immunity
same,paw volume on day 7,[6],0.371 ± 0.044 mL
Etanercept,BioMAP phenotypic profile of inflammatory readouts,[5],predominant activity in the myofibroblast‐ and macrophage‐containing assays
